Data reported in ChEMBL document CHEMBL1811767, “Quinoxalin-2(1H)-one derivatives as inhibitors against hepatitis C virus” (J Med Chem, 2011).
Calls of active or inactive are those of the source. The calls are words filed in the database; no cut-off is given here.

Tests used:
[1] = Cytotoxicity against human Huh7ET cells by CytoTox-one cell proliferation assay; assay type: cell-based; details: Huh-7
Procedure, shortened: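 Parallel plate of replicon Huh 7 ET cells (5000/well, DMEM without G418), compounds from DMSO stocks diluted in DMEM, 72 h. Viability by tetrazolium-based CytoTox-1 proliferation assay. Mean of four replicates; IC50 = concentration decreasing cell viability by 50%.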

[2] = Selectivity index, ratio of IC50 for human Huh7ET cells to EC50 for Hepatitis C virus; assay type: toxicity, cell-based, Huh-7; details: read-out: Ratio IC50/EC50
Procedure, shortened: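 SI taken as IC50 (CytoTox-1 viability, Huh 7 ET replicon cells, 72 h) divided by EC50 (replicon luciferase, same cells and exposure); each from four-replicate averages.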

Hepatitis C virus [3] = assay: Antiviral activity against Hepatitis C virus infected in human Huh7ET cells assessed as inhibition of dicistronic viral RNA replication after 72 hrs by luciferase reporter gene assay; assay type: functional, organism-based, Hepacivirus hominis; details: Huh-7, 72 h
Procedure, shortened: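 HCV replicon Huh 7 ET cells seeded 5000/well in DMEM without G418 overnight; compounds dissolved in DMSO, diluted in DMEM, dose-response. After 72 h, replicon-derived luciferase read by Steady-Glo. Mean of four replicates; EC50 = concentration inhibiting HCV RNA replication by 50%.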

Hepacivirus hominis [4] = assay: Inhibition of Hepatitis C virus NS5B polymerase
Hepacivirus hominis [5] = assay: Inhibition of Hepatitis C virus protease
[6] = Cytotoxicity against human Huh7ET cells at 20 uM by CytoTox-one cell proliferation assay; assay type: cell-based; details: huh-7, 20 µM
Procedure, shortened: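 Huh 7 ET replicon cells exposed to single 20 μM for 72 h in primary screen; viability by tetrazolium-based CytoTox-1 assay, reported as percent relative to control cells.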

Hepatitis C virus [7] = assay: Antiviral activity against Hepatitis C virus infected in human Huh7ET cells assessed as inhibition of dicistronic viral RNA replication at 20 uM after 72 hrs by luciferase reporter gene assay; assay type: functional, Hepacivirus hominis, Huh-7; set-up: scale not given: the % may be the effect or the level left
Procedure, shortened: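 Primary screen at single 20 μM in replicon Huh 7 ET cells (5000/well, DMEM without G418, overnight seeding). After 72 h exposure, replicon luciferase measured with Steady-Glo. Value expressed as percent inhibition relative to control cells.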

Row | SMILES | IC50 [1] | selectivity ratio [2] | EC50 (Hepatitis C virus [3]) | inhibition (Hepacivirus hominis [4]) | inhibition (Hepacivirus hominis [5]) | Cell viability relative to control [6] | Activity (Hepatitis C virus [7])
1 | CN(c1cc2ncc(=O)[nH]c2cc1Nc1nc(-c2ccccc2)cs1)C1CCCCC1 | 62.5 µM | 37.4 | 1.67 µM | inactive | inactive |  | 
2 | CCOC(=O)C1CCN(c2cc3ncc(=O)[nH]c3cc2Nc2nc(-c3ccccc3)cs2)CC1 |  |  |  |  |  | 59.6% | 37.6%
